From publication PMC3523546 (Journal of Medicinal Chemistry, 2012)
Each block holds one molecule with its values, some of them ahead of it. Square brackets hold non-standard residues; d marks the D form. Peptide text beside a SMILES is read from it. * marks the point of attachment. FITC = O=C1OC2(c3ccc(O)cc3Oc3cc(O)ccc32)c2ccc(NC(=S)*)cc21; βAla = NCCC(=O)O

Columns and labels:
LNCaP cells [1] = assay: Cell cycle analysis; type: cell-based; details: 200 μM, 96 h
Procedure, shortened: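 LNCaP cells (4 × 10^5 per 10 cm dish) grown 24 h untreated, then given vehicle (0.1% DMSO) or 100 or 200 μM peptide in 10% FBS medium for 96 h, with medium changed every 24 h. Cells trypsinised, fixed in ice-cold ethanol (30 min, room temperature), and stained with propidium iodide plus RNaseA in HEPES pH 7.2 buffer. Flow cytometry: ≥10000 gated singlets. Phase percentages taken from living cells. Three experiments in duplicate; unpaired two-tailed t test.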

amino-peptidases = assay: Stability of the peptide to amino-peptidases; type: in vitro ADME; details: N-terminal Leu replaced by DLeu, versus ML-peptide; unpublished data
DU145 cells [2] = assay: Cellular uptake of FITC peptides by FACS; type: cell-based; details: for geometric mean of the distribution (GeoMean), range over both wash conditions: DU145, 10 μM FITC peptide, 1 h, FACS
Procedure, shortened: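 DU145 cells (4 × 10^5) incubated 1 h in serum-free RPMI with 10 μM FITC-labelled peptide, then pelleted. Pellets washed twice with 0.05% trypsin, 5 min at 37 °C, to strip membrane-bound label. Propidium iodide (10 μg/mL, 2 min) excluded membrane-damaged cells. At least 10000 events acquired per sample, excluding clumps and debris. Uptake reported as geometric mean fluorescence.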

DU145 cells [3] = assay: MTT proliferation assay, DU145; type: cell-based; details: 72 h
Procedure, shortened: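 DU145 cells seeded at 1500 per well in RPMI 1640 with 5% FBS. After 24 h, medium changed and peptide added for 72 h. MTT added (1 mg/mL final) for 4 h, then formazan dissolved in 2-propanol–HCl. Metabolic activity normalised to vehicle (bidistilled water, 0.1% DMSO). IC50 from curve fitting; tabulated IC50 are means of five independent experiments.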

LNCaP cells [4] = assay: MTT proliferation assay, LNCaP; type: cell-based; details: 72 h
Procedure, shortened: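 LNCaP cells seeded at 2500 per well on poly-lysine-coated plates in RPMI 1640 with 10% FBS. Medium changed after 24 h, then peptide exposure for 72 h. MTT (1 mg/mL final) incubated 4 h; formazan dissolved in 2-propanol–HCl. Signal normalised to vehicle-treated cells (water, 0.1% DMSO).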

[5] = biological target: T1, P6 Lys hexapeptide inhibitor; assay: enzyme inhibition assay
T1 chain: KLRVKR

[6] = biological target: T2, P6 Arg hexapeptide inhibitor; assay: enzyme inhibition assay
T2 chain: RLRVKR

PC7 prodomain prodomain = biological target: T3, PC7 prodomain prodomain (Homo sapiens, UniProt Q16549); assay: enzyme inhibition assay
T3 chain: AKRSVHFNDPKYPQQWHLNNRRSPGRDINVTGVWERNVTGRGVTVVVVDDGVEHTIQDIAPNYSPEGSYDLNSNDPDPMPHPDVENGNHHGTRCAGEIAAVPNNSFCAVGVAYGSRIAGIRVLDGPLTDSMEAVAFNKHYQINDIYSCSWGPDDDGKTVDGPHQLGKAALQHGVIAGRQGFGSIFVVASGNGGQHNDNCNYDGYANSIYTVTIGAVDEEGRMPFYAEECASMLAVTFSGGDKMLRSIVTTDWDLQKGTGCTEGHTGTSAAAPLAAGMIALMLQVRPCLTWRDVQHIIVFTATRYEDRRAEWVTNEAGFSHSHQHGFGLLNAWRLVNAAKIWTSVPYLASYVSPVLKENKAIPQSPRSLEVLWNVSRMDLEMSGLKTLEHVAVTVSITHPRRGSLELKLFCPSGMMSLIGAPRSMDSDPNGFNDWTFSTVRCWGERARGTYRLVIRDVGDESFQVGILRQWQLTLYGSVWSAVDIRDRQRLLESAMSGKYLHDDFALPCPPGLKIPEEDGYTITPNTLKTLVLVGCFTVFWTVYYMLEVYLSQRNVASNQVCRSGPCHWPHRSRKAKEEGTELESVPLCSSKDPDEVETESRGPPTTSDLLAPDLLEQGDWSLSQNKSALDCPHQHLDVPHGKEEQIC

[7] = biological target: T4, P6 Leu hexapeptide inhibitor; assay: enzyme inhibition assay
T4 chain: LLRVKR

stability of the peptide to amino-peptidases (amino-peptidases): improved stability
Molecule: CC(=O)N[C@H](CC(C)C)C(=O)N[C@@H](CC(C)C)C(=O)N[C@@H](CC(C)C)C(=O)N[C@@H](CC(C)C)C(=O)N[C@@H](CCCNC(=N)N)C(=O)N[C@H](C(=O)N[C@@H](CCCCN)C(=O)N[C@@H](CCCNC(=N)N)C(N)=O)C(C)C [Ac-[DLeu]LLLRVKR-NH2]
increase in the G0/G1 population (LNCaP cells [1]): 10%

Molecule: FITC-[β-Ala]-LLLLRVKR-NH2 ({FITC-βAla}-LLLLRVKR-NH2)
geometric mean of the distribution (GeoMean), range over both wash conditions (DU145 cells [2]): 48.90–52.82

Molecule: FITC-C8-LLLLRVKR-NH2 ({FITC-C8}-LLLLRVKR-NH2)
geometric mean of the distribution (GeoMean), range over both wash conditions (DU145 cells [2]): 260.08–261.95
GeoMean compared to the control FITC-β-Ala-ML-peptide (DU145 cells [2]; DU145, FACS): 5 fold

Molecule: CC(=O)N[C@@H](CCCNC(=N)N)C(=O)N[C@@H](C)C(=O)N[C@@H](CCCNC(=N)N)C(=O)N[C@@H](CCCNC(=N)N)C(=O)N[C@@H](CCCNC(=N)N)C(=O)N[C@@H](CCCCN)C(=O)N[C@@H](CCCCN)C(=O)N[C@@H](CCCNC(=N)N)C(=O)N[C@H](C(N)=O)[C@@H](C)O [reference compound]
inhibition of proliferation (DU145 cells [3]): no antiproliferative effects
inhibition of proliferation (LNCaP cells [4]): no antiproliferative effects

Molecule: CC(=O)N[C@@H](CC(C)C)C(=O)N[C@@H](CC(C)C)C(=O)N[C@@H](CC(C)C)C(=O)N[C@@H](CC(C)C)C(=O)N[C@@H](CCCNC(=N)N)C(=O)N[C@H](C(=O)N[C@@H](CCCCN)C(=O)N[C@H](CCCNC(=N)N)C(N)=O)C(C)C [Ac-LLLLRVK[DArg]-NH2] (Ac-LLLLRVK[dR]-NH2)
inhibition of proliferation (DU145 cells [3]): poor proliferation inhibitor
inhibition of proliferation (LNCaP cells [4]): poor proliferation inhibitor

Ki [5]: 37 nM
Ki [6]: 40 nM
Ki (PC7 prodomain prodomain): 0.34 nM
Ki [7]: 49 nM
B1: PACE4 (protein)
chain: QVRSDPQALYFNDPIWSNMWYLHCGDKNSRCRSEMNVQAAWKRGYTGKNVVVTILDDGIERNHPDLAPNYDSYASYDVNGNDYDPSPRYDASNENKHGTRCAGEVAASANNSYCIVGIAYNAKIGGIRMLDGDVTDVVEAKSLGIRPNYIDIYSASWGPDDDGKTVDGPGRLAKQAFEYGIKKGRQGLGSIFVWASGNGGREGDYCSCDGYTNSIYTISVSSATENGYKPWYLEECASTLATTYSSGAFYERKIVTTDLRQRCTDGHTGTSVSAPMVAGIIALALEANSQLTWRDVQHLLVKTSRPAHLKASDWKVNGAGHKVSHFYGFGLVDAEALVVEAKKWTAVPSQHMCVAASDKRPRSIPLVQVLRTTALTSACAEHSDQRVVYLEHVVVRTSISHPRRGDLQIYLVSPSGTKSQLLAKRLLDLSNEGFTNWEFMTVHCWGEKAEGQWTLEIQDLPSQVRNPEKQGKLKEWSLILYGTAEHPYHTFSAHQSRSRMLELSAPELEPPKAALSPSQVEVPEDEEDYTAQSTPGSANILQTSVCHPECGDKGCDGPNADQCLNCVHFSLGSVKTSRKCVSVCPLGYFGDTAARRCRRCHKGCETCSSRAATQCLSCRRGFYHHQEMNTCVTLCPAGFYADESQKNCLKCHPSCKKCVDEPEKCTVCKEGFSLARGSCIPDCEPGTYFDSELIRCGECHHTCGTCVGPGREECIHCAKNFHFHDWKCVPACGEGFYPEEMPGLPHKVCRRCDENCLSCAGSSRNCSRCKTGFTQLGTSCITNHTCSNADETFCEMVKSNRLCERKLFIQFCCRTCLLAG
